The record followed here is ChEMBL document CHEMBL1275345, “Pyrazolo[1',5':1,6]pyrimido[4,5-d]pyridazin-4(3H)-ones as selective human A(1) adenosine receptor ligands” (Bioorg Med Chem, 2010).

Assay [1] deals with T1, Adenosine receptor A3 (Homo sapiens) (UniProt P0DMS8).
T1 sequence (whole entry): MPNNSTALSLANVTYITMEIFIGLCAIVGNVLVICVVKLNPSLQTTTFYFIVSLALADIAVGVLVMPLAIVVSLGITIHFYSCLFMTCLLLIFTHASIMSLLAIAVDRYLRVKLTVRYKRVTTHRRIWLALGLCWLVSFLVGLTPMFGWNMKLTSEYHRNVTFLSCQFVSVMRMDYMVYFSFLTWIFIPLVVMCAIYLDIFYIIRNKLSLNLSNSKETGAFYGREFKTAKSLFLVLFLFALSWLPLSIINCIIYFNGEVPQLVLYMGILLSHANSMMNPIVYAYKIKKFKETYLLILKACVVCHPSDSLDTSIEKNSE
The assay can be described thus: Displacement of [3H]NECA from human adenosine A3 receptor expressed in HeLa cells at 10 uM after 180 mins. Type of assay: cell-based. The gist of the method:
(§1)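 HeLa cells expressing human A3 receptor, with displacement of [3H]NECA. Incubated at 25 °C for 180 min, then filtered and counted by beta scintillation. Ki (nM) or percentage inhibition at the single test concentration. Means of four assays, each in triplicate.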
On the technique in general: Loss of bound radioactivity is the signal in a displacement assay; it reports binding, not function.

Assay [2] addresses T2, Adenosine receptor A2b (Homo sapiens) (UniProt P29275).
T2 sequence (whole entry): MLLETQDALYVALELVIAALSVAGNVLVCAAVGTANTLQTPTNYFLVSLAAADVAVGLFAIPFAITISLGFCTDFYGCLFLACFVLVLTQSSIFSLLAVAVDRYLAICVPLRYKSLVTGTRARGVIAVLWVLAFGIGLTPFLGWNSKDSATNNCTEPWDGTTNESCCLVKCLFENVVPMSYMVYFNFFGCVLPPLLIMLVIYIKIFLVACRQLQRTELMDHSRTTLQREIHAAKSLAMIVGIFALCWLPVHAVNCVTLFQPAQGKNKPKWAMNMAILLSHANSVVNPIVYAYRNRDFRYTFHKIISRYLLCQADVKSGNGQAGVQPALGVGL
The assay can be described thus: Displacement of [3H]DPCPX from human adenosine A2b receptor expressed in HEK293 cells at 10 uM after 30 mins. Type of assay: cell-based. The gist of the method: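 Human A2B receptor expressed in HEK-293 cells, with displacement of [3H]DPCPX. Incubated at 25 °C for 30 min, then filtered and counted by beta scintillation. Reported as Ki (nM) or percentage inhibition at the single test concentration. Means of four independent assays, each run in triplicate.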

Assay [3] has as its target T3, Adenosine receptor A2a (Homo sapiens, UniProt P29274). The assay can be described thus: Displacement of [3H]ZM241385 from human adenosine A2a receptor expressed in HeLa cells after 30 mins. Format: cell-based. Put shortly: (§2)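 [3H]ZM241385 specific binding in HeLa cells expressing human A2A receptor. Incubation at 25 °C for 30 min, followed by filtration and beta scintillation counting. Output is Ki (nM) or % inhibition at the single test concentration. Values are means of four separate assays, each performed in triplicate.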

Assay [4] concerns the target T4, Adenosine receptor A1 (Homo sapiens, UniProt P30542).
T4 sequence (P30542 whole entry): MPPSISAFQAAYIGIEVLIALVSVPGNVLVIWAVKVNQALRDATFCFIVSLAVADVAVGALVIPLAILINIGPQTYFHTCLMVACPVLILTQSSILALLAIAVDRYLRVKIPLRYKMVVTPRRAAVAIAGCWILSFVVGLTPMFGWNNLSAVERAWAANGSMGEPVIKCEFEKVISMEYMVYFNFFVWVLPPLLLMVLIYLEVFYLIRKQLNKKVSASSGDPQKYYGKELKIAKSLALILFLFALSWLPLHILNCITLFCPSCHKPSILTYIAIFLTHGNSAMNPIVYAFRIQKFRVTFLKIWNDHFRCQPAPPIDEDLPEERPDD
The assay can be described thus: Displacement of [3H]DPCPX from human adenosine A1 receptor expressed in CHO-A1 cells after 60 mins. Type of assay: cell-based. Put shortly: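 Competition binding on membranes from CHO cells expressing human A1 receptor, labelled with 2 nM [3H]DPCPX. Non-specific binding defined with (R)-PIA. Incubation at 25 °C for 60 min, then filtration and beta scintillation counting. Result given as Ki (nM) or % inhibition at the single test concentration. Means of four separate assays, each in triplicate.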

For assay [5], the target named is cGMP-specific 3',5'-cyclic phosphodiesterase (Homo sapiens) (UniProt O76074). The assay can be described thus: Inhibition of human platelets PDE5 at 2 uM. The gist of the method:
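PDE5 came from human platelet lysate (10⁹ platelets): the supernatant was fractionated on a Mono-Q ion-exchange column. Activity was measured with a two-step cyclic nucleotide phosphodiesterase procedure. Compounds were tested at a single concentration and the result given as % inhibition.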

Assay [6] deals with T5, Adenosine receptor A2b (Homo sapiens, UniProt P29275).
T5 sequence (P29275 whole entry): T2 sequence (whole entry)
The assay can be described thus: Binding affinity to human adenosine A2b receptor. Put shortly:
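Competition binding on human A2B receptors expressed in HEK-293 cells, displacing [3H]DPCPX. Bound radioactivity was separated by filtration and counted by beta scintillation. Values are means of four separate assays, each run in triplicate.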

For assay [7], the target named is T6, Adenosine receptor A3 (Bos taurus, UniProt Q0VC81).
T6 sequence (Q0VC81 whole entry): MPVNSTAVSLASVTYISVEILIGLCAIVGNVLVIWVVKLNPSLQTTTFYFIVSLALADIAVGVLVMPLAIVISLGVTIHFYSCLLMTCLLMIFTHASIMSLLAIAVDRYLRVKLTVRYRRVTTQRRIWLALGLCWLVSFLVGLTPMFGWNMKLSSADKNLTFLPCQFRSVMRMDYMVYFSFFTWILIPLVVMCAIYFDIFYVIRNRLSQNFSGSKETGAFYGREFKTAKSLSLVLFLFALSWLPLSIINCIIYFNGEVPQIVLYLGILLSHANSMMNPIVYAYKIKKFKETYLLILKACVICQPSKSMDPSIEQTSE
The assay can be described thus: Binding affinity to bovine adenosine A3 receptor.

The target of assay [8] is T3, Adenosine receptor A2a. The assay can be described thus: Displacement of [3H]ZM241385 from human adenosine A2a receptor expressed in HeLa cells at 10 uM after 30 mins. Type of assay: cell-based. The gist of the method: as §2
The target in assay [9] is T5, Adenosine receptor A2b. The assay can be described thus: Displacement of [3H]DPCPX from human adenosine A2b receptor expressed in HEK293 cells after 30 mins. Format: cell-based.
The species named for assay [10] is Homo sapiens. The assay can be described thus: Selectivity ratio of Ki for human adenosine A2a receptor to Ki for human A1 receptor.
Assay [11] is filed under the species Homo sapiens. The assay can be described thus: Selectivity ratio of Ki for human adenosine A2b receptor to Ki for human A1 receptor.
A short description of assay [12]: Binding affinity to bovine adenosine A2a receptor. Further details: species or system Bos taurus.
The nature of assay [13]: Binding affinity to human adenosine A2 receptor.
The species named for assay [14] is Bos taurus. The assay can be described thus: Binding affinity to bovine adenosine A2a receptor at 34 uM.
For assay [15], the target named is T7, Adenosine receptor A1 (Bos taurus) (UniProt P28190).
T7 sequence (whole entry): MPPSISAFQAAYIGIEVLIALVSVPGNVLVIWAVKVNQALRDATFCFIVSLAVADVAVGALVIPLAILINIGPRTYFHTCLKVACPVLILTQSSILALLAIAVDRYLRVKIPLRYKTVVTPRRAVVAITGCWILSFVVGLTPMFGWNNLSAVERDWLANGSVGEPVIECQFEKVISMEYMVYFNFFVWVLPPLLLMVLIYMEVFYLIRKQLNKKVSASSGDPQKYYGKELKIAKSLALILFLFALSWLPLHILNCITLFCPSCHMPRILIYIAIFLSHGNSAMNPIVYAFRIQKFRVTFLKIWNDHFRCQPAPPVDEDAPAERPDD
The assay can be described thus: Binding affinity to bovine adenosine A1 receptor at 34 uM.

For assay [16], the target named is T8, Adenosine receptor A3 (Homo sapiens, UniProt P0DMS8).
T8 sequence (P0DMS8 whole entry): T1 sequence (whole entry)
The assay can be described thus: Displacement of [3H]NECA from human adenosine A3 receptor expressed in HeLa cells after 180 mins. Format: cell-based. The gist of the method:
as §1

The source made the active and inactive calls. The calls are words filed in the database; no cut-off is given here.

T3 sequence (P29274 whole entry): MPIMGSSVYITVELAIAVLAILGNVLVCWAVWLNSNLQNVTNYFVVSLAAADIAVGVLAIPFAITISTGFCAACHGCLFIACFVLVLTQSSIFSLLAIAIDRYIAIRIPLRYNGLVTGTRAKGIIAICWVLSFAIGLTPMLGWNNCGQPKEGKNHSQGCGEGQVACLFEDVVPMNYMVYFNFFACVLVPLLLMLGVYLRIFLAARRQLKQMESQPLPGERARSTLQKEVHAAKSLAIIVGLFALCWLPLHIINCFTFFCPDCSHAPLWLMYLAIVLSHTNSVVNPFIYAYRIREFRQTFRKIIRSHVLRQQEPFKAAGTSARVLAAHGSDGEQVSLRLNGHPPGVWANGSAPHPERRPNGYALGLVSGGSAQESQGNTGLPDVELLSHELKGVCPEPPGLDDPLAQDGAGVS

Regarding `Cc1nc2c(=O)n(Cc3ccccc3)nc(-c3ccncc3)c2c2cc(-c3ccccc3)nn12`, the inhibition result in assay [1] and in [2] was “inactive” each time. Moreover, the Ki was determined as 501 nM in assay [3] and 43.6 nM in assay [4]. Moreover, in assay [5], the inhibition stood at 5.7%.
On to `COc1ccc(CCCn2ncc3c2nc(N)n2nc(-c4ccco4)nc32)cc1`, for which the Ki in assay [6] and in assay [7] was over 10000 nM throughout.
Turning to `Cc1nc2c(=O)n(Cc3ccccc3)nc(-c3cccnc3)c2c2cc(-c3ccccc3)nn12`, the inhibition result in assay [1] and in [2] was “inactive” in each case. The Ki in assay [3] stood at 2110 nM; in assay [4], 47.4 nM. In assay [5], the inhibition came to 29.7%.
As to `Cc1nn(Cc2ccccc2)c(=O)c2ncn3nc(-c4ccccc4)cc3c12`, the inhibition in assay [1] and in assay [8] was under 50% in each case. Besides, the values for the Ki in assay [4] and in assay [9] were 104 nM and 7560 nM, respectively.
As to `O=c1c2ncn3nc(-c4ccccc4)cc3c2c(-c2ccncc2)nn1Cc1ccccc1`, the Ratio Ki in [10] was 7. The inhibition result in assay [1] and in [2] was “inactive” throughout. The Ki in assay [3] came out at 67.9 nM; in assay [4], 10.2 nM.
As for `Cc1nn(Cc2ccccc2)c(=O)c2ncn3nc(-c4ccsc4)cc3c12`, the fold change (FC) in assay [10] was 90; in assay [11], 56. This molecule came in with an inhibition in [1] of under 50%. Besides, the values for the Ki in assay [3], in [4] and in assay [9] were 7360 nM, 85.3 nM and 4650 nM, respectively.
Regarding `O=c1c(-c2ccccc2)nnc2n(-c3ccccc3)c3ccccc3n12`, the results for the Ki in assay [12] and in assay [7] were over 10000 nM and over 1000 nM, respectively.
With `O=C(Cc1cccc2ccccc12)Nc1nc2nn(CCCc3ccccc3)cc2c2nc(-c3ccco3)nn12`, the Ki in assay [7] came out at 300 nM; in assay [13], 800 nM.
For `COc1ccc(-c2nc3c(O)nc4ccccc4n3n2)cc1`, the inhibition in [14] is 8.7%; in [15], 0%.
`Cc1nn(C(C)c2ccccc2)c(=O)c2nc(C)n3nc(-c4ccccc4)cc3c12` (configuration not stated): the inhibition in [2] and in assay [8] was under 50% in each case. The Ki in assay [4] is 3080 nM; in assay [16], 4730 nM.
As for `CCc1nc2c(=O)n(Cc3ccccc3)nc(-c3cccnc3)c2c2cc(-c3ccccc3)nn12`, the inhibition result in [1] and in assay [2] was “inactive” throughout. Besides, the affinity in assay [4], expressed as Ki, was 180 nM. The values for the inhibition in [8] and in assay [5] were under 50% and 32.8%, respectively.
For `O=c1c2ncn3nc(-c4ccccc4)cc3c2c(-c2cccnc2)nn1Cc1ccccc1`, the Ratio Ki in assay [10] was 71. For the same molecule, the inhibition result in [1] and in [2] was “inactive” throughout. The Ki came to 805 nM in assay [3] and 11.4 nM in assay [4].

Usually inhibition stands for the percentage by which the read-out fell short of the control. What is called Ki is the dissociation constant of the complex between target and ligand, obtained from inhibition or displacement. Lower therefore signals higher affinity.
